# From ChEMBL document CHEMBL4257473, “Design, synthesis and antibacterial evaluation of a polycationic calix[4]arene derivative alone and in combination with antibiotics” (Medchemcomm, 2018)
# Experiments:
# Format in all cases: functional
# [1] = test system: Staphylococcus epidermidis; experiment: Bactericidal activity against methicillin-resistant Staphylococcus epidermidis 57 incubated for 24 hrs followed by replating on Mueller hinton agar plates and measured after 24 hrs; settings: Staphylococcus epidermidis, 57, 24 h
# Method in brief: (§1)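 MBC follows the broth microdilution MIC step (MHB, 5×10^5 CFU mL⁻¹, 37 °C, 24 h). 15 µL from every clear MIC well is seeded onto Mueller Hinton agar and incubated 37 °C for 24 h. MBC is the lowest concentration giving no growth. At least three replicates, and modal value reported.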
# Staphylococcus aureus [2] = experiment: Bactericidal activity against Staphylococcus aureus ATCC 6538 incubated for 24 hrs followed by replating on Mueller hinton agar plates and measured after 24 hrs; settings: ATCC 6538, 24 h; method in brief: as §1
# Staphylococcus aureus [3] = experiment: Bactericidal activity against methicillin-resistant Staphylococcus aureus 15 incubated for 24 hrs followed by replating on Mueller hinton agar plates and measured after 24 hrs; settings: Staphylococcus aureus, 15, 24 h; method in brief: as §1
# Pseudomonas aeruginosa [4] = experiment: Antibacterial activity against Pseudomonas aeruginosa ATCC 9027 after 24 hrs by microbroth dilution method; settings: ATCC 9027, 24 h
# Method in brief: (§2)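 Broth microdilution per NCCLS guidelines in Mueller Hinton broth, from overnight cultures. Final inoculum 5×10^5 CFU mL⁻¹. Calixarene tested at 1–1024 μg mL⁻¹, ofloxacin 0.06–2048, chloramphenicol 1–2048, tetracycline 0.03–128 μg mL⁻¹. Plates incubated 37 °C for 24 h. MIC is the lowest concentration with no visible growth. Triplicate, with growth control, and modal value reported.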
# Pseudomonas aeruginosa [5] = experiment: Bactericidal activity against Pseudomonas aeruginosa ATCC 9027 incubated for 24 hrs followed by replating on Mueller hinton agar plates and measured after 24 hrs; settings: ATCC 9027, 24 h
# Method in brief: (§3)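 MBC follows a broth microdilution MIC run (Mueller Hinton broth, 5×10^5 CFU mL⁻¹, 37 °C, 24 h). 15 µL from every clear well is seeded onto Mueller Hinton agar and incubated at 37 °C for 24 h. MBC is the lowest concentration giving no growth. At least three replicates, modal result used.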
# Staphylococcus aureus [6] = experiment: Antibacterial activity against Staphylococcus aureus ATCC 6538 after 24 hrs by microbroth dilution method; settings: ATCC 6538, 24 h; method in brief: as §2
# [7] = test system: Staphylococcus epidermidis; experiment: Antibacterial activity against methicillin-resistant Staphylococcus epidermidis 57 after 24 hrs by microbroth dilution method; settings: Staphylococcus epidermidis, 57, 24 h; method in brief: as §2
# Pseudomonas aeruginosa [8] = experiment: Bactericidal activity against Pseudomonas aeruginosa isolate 1 incubated for 24 hrs followed by replating on Mueller hinton agar plates and measured after 24 hrs; settings: isolate 1, 24 h; method in brief: as §3
# [9] = test system: Staphylococcus epidermidis; experiment: Bactericidal activity against Staphylococcus epidermidis ATCC 35984 incubated for 24 hrs followed by replating on Mueller hinton agar plates and measured after 24 hrs; settings: ATCC 35984, 24 h; method in brief: as §1
# Staphylococcus aureus [10] = experiment: Antibacterial activity against methicillin-resistant Staphylococcus aureus 15 after 24 hrs by microbroth dilution method; settings: Staphylococcus aureus, 15, 24 h; method in brief: as §2
# Pseudomonas aeruginosa [11] = experiment: Antibacterial activity against Pseudomonas aeruginosa isolate 1 after 24 hrs by microbroth dilution method; settings: isolate 1, 24 h; method in brief: as §2
# [12] = test system: Staphylococcus epidermidis; experiment: Antibacterial activity against Staphylococcus epidermidis ATCC 35984 after 24 hrs by microbroth dilution method; settings: ATCC 35984, 24 h
# Method in brief: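 Broth microdilution per NCCLS guidelines in Mueller Hinton broth, overnight culture inoculated at final 5×10^5 CFU mL⁻¹. Calixarene tested at 1-1024 µg mL⁻¹. Incubation 37 °C for 24 h. MIC taken as the lowest concentration with no visible growth. Growth control included, triplicate runs, modal value reported.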
# [13] = test system: Staphylococcus epidermidis; experiment: Potency index, ratio of chloramphenicol MIC to test compound MIC for Staphylococcus epidermidis ATCC 35984
# Staphylococcus aureus [14] = experiment: Antibacterial activity against Staphylococcus aureus ATCC 6538 assessed as FIC index after overnight incubation in presence of ofloxacin by checkerboard assay
# Method in brief: (§4)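 Checkerboard combination of the calixarene with each antibiotic, each agent at final 2 to 0.015 times its MIC, giving 64 combinations. Inoculum prepared in Mueller Hinton broth and added at final 5×10^5 CFU mL⁻¹. Plates incubated overnight at 37 °C, then FICI calculated from the combination MICs.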
# Pseudomonas aeruginosa [15] = experiment: Antibacterial activity against Pseudomonas aeruginosa ATCC 9027 assessed as FIC index after overnight incubation in presence of ofloxacin by checkerboard assay; method in brief: as §4
# [16] = test system: Staphylococcus epidermidis; experiment: Potency index, ratio of ofloxacin MIC to test compound MIC for Staphylococcus epidermidis 57
# [17] = test system: Staphylococcus epidermidis; experiment: Antibacterial activity against Staphylococcus epidermidis ATCC 35984 assessed as FIC index after overnight incubation in presence of ofloxacin by checkerboard assay; method in brief: as §4
# Pseudomonas aeruginosa [18] = experiment: Potency index, ratio of chloramphenicol MBC to test compound MBC for Pseudomonas aeruginosa isolate 1
# Pseudomonas aeruginosa [19] = experiment: Antibacterial activity against Pseudomonas aeruginosa ATCC 9027 assessed as FIC index after overnight incubation in presence of tetracycline by checkerboard assay
# Method in brief: (§5)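 Checkerboard combinations of calixarene with antibiotic, each at final concentrations from 2 to 0.015 × its MIC, giving 64 combinations per plate. Inoculum prepared in MHB, final 5×10^5 CFU mL⁻¹. Incubated overnight at 37 °C. Fractional inhibitory concentration index calculated from the combination MICs.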
# Pseudomonas aeruginosa [20] = experiment: Antibacterial activity against Pseudomonas aeruginosa ATCC 9027 assessed as FIC index after overnight incubation in presence of chloramphenicol by checkerboard assay; method in brief: as §4
# Staphylococcus aureus [21] = experiment: Antibacterial activity against methicillin-resistant Staphylococcus aureus 15 assessed as FIC index after overnight incubation in presence of tetracycline by checkerboard assay; method in brief: as §5
# Pseudomonas aeruginosa [22] = experiment: Potency index, ratio of chloramphenicol MIC to test compound MIC for Pseudomonas aeruginosa isolate 1
# Pseudomonas aeruginosa [23] = experiment: Antibacterial activity against Pseudomonas aeruginosa isolate 1 assessed as FIC index after overnight incubation in presence of tetracycline by checkerboard assay; method in brief: as §4
# Pseudomonas aeruginosa [24] = experiment: Potency index, ratio of ofloxacin MBC to test compound MBC for Pseudomonas aeruginosa isolate 1
# [25] = test system: Staphylococcus epidermidis; experiment: Potency index, ratio of chloramphenicol MBC to test compound MBC for Staphylococcus epidermidis 57
# Staphylococcus aureus [26] = experiment: Antibacterial activity against Staphylococcus aureus ATCC 6538 assessed as FIC index after overnight incubation in presence of tetracycline by checkerboard assay; method in brief: as §4
# Staphylococcus aureus [27] = experiment: Antibacterial activity against methicillin-resistant Staphylococcus aureus 15 assessed as FIC index after overnight incubation in presence of ofloxacin by checkerboard assay; method in brief: as §5
# Staphylococcus aureus [28] = experiment: Potency index, ratio of chloramphenicol MIC to test compound MIC for methicillin-resistant Staphylococcus aureus 15
# Pseudomonas aeruginosa [29] = experiment: Antibacterial activity against Pseudomonas aeruginosa isolate 1 assessed as FIC index after overnight incubation in presence of ofloxacin by checkerboard assay; method in brief: as §4
# [30] = test system: Staphylococcus epidermidis; experiment: Potency index, ratio of chloramphenicol MIC to test compound MIC for Staphylococcus epidermidis 57
# [31] = test system: Staphylococcus epidermidis; experiment: Antibacterial activity against methicillin-resistant Staphylococcus epidermidis 57 assessed as FIC index after overnight incubation in presence of ofloxacin by checkerboard assay; method in brief: as §5
# Staphylococcus aureus [32] = experiment: Antibacterial activity against Staphylococcus aureus ATCC 6538 assessed as FIC index after overnight incubation in presence of chloramphenicol by checkerboard assay; method in brief: as §4
# [33] = test system: Staphylococcus epidermidis; experiment: Antibacterial activity against methicillin-resistant Staphylococcus epidermidis 57 assessed as FIC index after overnight incubation in presence of tetracycline by checkerboard assay; method in brief: as §5
# [34] = test system: Staphylococcus epidermidis; experiment: Potency index, ratio of chloramphenicol MBC to test compound MBC for Staphylococcus epidermidis ATCC 35984
# [35] = test system: Staphylococcus epidermidis; experiment: Potency index, ratio of ofloxacin MBC to test compound MBC for Staphylococcus epidermidis 57
# [36] = test system: Staphylococcus epidermidis; experiment: Antibacterial activity against Staphylococcus epidermidis ATCC 35984 assessed as FIC index after overnight incubation in presence of chloramphenicol by checkerboard assay; method in brief: as §5
# Staphylococcus aureus [37] = experiment: Potency index, ratio of chloramphenicol MBC to test compound MBC for methicillin-resistant Staphylococcus aureus 15
# Pseudomonas aeruginosa [38] = experiment: Antibacterial activity against Pseudomonas aeruginosa isolate 1 assessed as FIC index after overnight incubation in presence of chloramphenicol by checkerboard assay; method in brief: as §4
compound,measurement,setting,value
O=C(N[C@H](CO)[C@H](O)c1ccc([N+](=O)[O-])cc1)C(Cl)Cl [CHLORAMPHENICOL],MBC,[1],256 µg/mL
same,MBC,Staphylococcus aureus [2],8 µg/mL
same,MBC,Staphylococcus aureus [3],128 µg/mL
same,MIC,Pseudomonas aeruginosa [4],64 µg/mL
same,MBC,Pseudomonas aeruginosa [5],128 µg/mL
same,MIC,Staphylococcus aureus [6],4 µg/mL
same,MIC,[7],8 µg/mL
same,MBC,Pseudomonas aeruginosa [8],1020 µg/mL
same,MBC,[9],128 µg/mL
same,MIC,Staphylococcus aureus [10],8 µg/mL
same,MIC,Pseudomonas aeruginosa [11],512 µg/mL
same,MIC,[12],16 µg/mL
CCCOc1c2cc(C[N+](C)(CCO)CCO)cc1Cc1cc(C[N+](C)(CCO)CCO)cc(c1OCCC)Cc1cc(C[N+](C)(CCO)CCO)cc(c1OCCC)Cc1cc(C[N+](C)(CCO)CCO)cc(c1OCCC)C2.[Cl-].[Cl-].[Cl-].[Cl-],MBC,[1],8 µg/mL
same,Ratio,[13],4
same,fractional inhibitory concentration index (FICI),Staphylococcus aureus [14],1.25
same,fractional inhibitory concentration index (FICI),Pseudomonas aeruginosa [15],1.06
same,Ratio,[16],131
same,fractional inhibitory concentration index (FICI),[17],1.25
same,MBC,Staphylococcus aureus [2],8 µg/mL
same,MBC,Staphylococcus aureus [3],8 µg/mL
same,MIC,Pseudomonas aeruginosa [4],128 µg/mL
same,MBC,Pseudomonas aeruginosa [5],256 µg/mL
same,Ratio,Pseudomonas aeruginosa [18],4
same,fractional inhibitory concentration index (FICI),Pseudomonas aeruginosa [19],1.06
same,fractional inhibitory concentration index (FICI),Pseudomonas aeruginosa [20],0.62
same,fractional inhibitory concentration index (FICI),Staphylococcus aureus [21],1.03
same,Ratio,Pseudomonas aeruginosa [22],2
same,fractional inhibitory concentration index (FICI),Pseudomonas aeruginosa [23],0.56
same,Ratio,Pseudomonas aeruginosa [24],2
same,Ratio,[25],32
same,fractional inhibitory concentration index (FICI),Staphylococcus aureus [26],1.48
same,fractional inhibitory concentration index (FICI),Staphylococcus aureus [27],1
same,Ratio,Staphylococcus aureus [28],2
same,MIC,Staphylococcus aureus [6],4 µg/mL
same,fractional inhibitory concentration index (FICI),Pseudomonas aeruginosa [29],0.62
same,MIC,[7],4 µg/mL
same,MBC,Pseudomonas aeruginosa [8],256 µg/mL
same,Ratio,[30],2
same,fractional inhibitory concentration index (FICI),[31],1
same,fractional inhibitory concentration index (FICI),Staphylococcus aureus [32],1.12
same,fractional inhibitory concentration index (FICI),[33],1.03
same,MBC,[9],8 µg/mL
same,Ratio,[34],16
same,Ratio,[35],262
same,fractional inhibitory concentration index (FICI),[36],1.03
same,MIC,Staphylococcus aureus [10],4 µg/mL
same,Ratio,Staphylococcus aureus [37],16
same,fractional inhibitory concentration index (FICI),Pseudomonas aeruginosa [38],0.53
same,MIC,Pseudomonas aeruginosa [11],256 µg/mL
same,MIC,[12],4 µg/mL
